Screens deposited in PubChem by several laboratories.
In the library only some 1.9% were active in any assay of this set; here they are far more common.
ARFGAP1 inh = inhibitors of rat ARFGAP1 GAP activity, primary screen, biochemical, fluorescence polarization, GDP tracer | ADP-ribosylation factor GTPase-activating protein 1 (Rattus norvegicus), Q62848 | Arfgap1-stimulated ARF1 GTP hydrolysis, GDP FP detection | inhibition, % at 16.5 µM | 0.26% of 360,000 active | AID 651572, 2012;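 active means inhibition above a per-plate limit, mean inhibition of low control wells plus 3 SD, cut at about 25% in these data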;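 further: 0% = DMSO wells with enzyme and 100% = wells lacking Arfgap1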
Target sequence (Q62848 1-136 limits assumed): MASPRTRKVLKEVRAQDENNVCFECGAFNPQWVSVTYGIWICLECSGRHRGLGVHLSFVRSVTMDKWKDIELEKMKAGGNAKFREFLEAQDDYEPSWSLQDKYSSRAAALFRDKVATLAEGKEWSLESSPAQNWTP
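Material: truncated rat Arfgap1 GAP domain; Incubation: compound-enzyme preincubation 20 min, reaction 120 min, detection 60 min, 25 °C; Read-out: percent inhibition of Arfgap1-stimulated GTP hydrolysis; Technique: FP, GDP Alexa 633 tracer displaced from anti-GDP antibody, 620/688 nm; Controls: No-Arfgap1 wells (100%) versus DMSO full-reaction wells (0%); Replication: single well per compound.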
FGF22 binding-1 = binders of human FGF22 protein, primary screen, FGF22 synaptogenesis inhibitor project, biophysical, thermal shift, single point. Fibroblast growth factor 22 (Homo sapiens), Q9HCT0. recombinant FGF22 thermal shift, SYPRO orange fluorescence; percent of sucrose octasulfate shift, DMSO zero. activity (Tm shift, normalised), % at 9.99 µM. 1.5% of 340,000 active. AID 651658, 2012;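 active means mean Tm shift, scaled 0 neutral to 100 positive control, at about 1.3% or above, every replicate too, limit read from the data; inconclusive means no clear call, values can overlap the other calls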
Efflux pump inh = inhibitors of Candida efflux pumps in yeast, primary screen, S. cerevisiae, Nile Red, multiplex; S. cerevisiae Candida pump triplex; inhibition, % at 10 µM; 0.44% of 330,000 active; AID 485275, 2010;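 active means plate passing quality check with inhibition over a set limit, or well fluorescence over plate mean plus 4 SD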;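 further: Nile Red retained in pooled yeast measured as flow cytometry median fluorescence; 0% = buffer negative control and 100% = Enniatin B positive control; higher means more Nile Red kept so more efflux inhibition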
Rtt109 Vps75 = inhibitors of C. albicans Rtt109/Vps75 HAT, primary screen, biochemical, ThioGlo CoA-SH fluorescence, plate reader. Histone acetyltransferase RTT109 (Candida albicans (strain SC5314 / ATCC MYA-2876)), …. purified Rtt109/Vps75, 4 h. inhibition, % at 34.9 µM. 0.16% of 330,000 active;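 active means inhibition of at least 50% in every replicate; inconclusive means best replicate reaches 50% inhibition but some replicates fall short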
ASAP1 GAP inh = inhibitors of human ASAP1 ArfGAP activity, primary screen, biochemical, fluorescence polarization; Arf-GAP with SH3 domain, ANK repeat and PH domain-containing protein 1 (Homo sapiens), …; ASAP1-stimulated ARF1 GTP hydrolysis, GDP FP detection; inhibition, % at 16.5 µM; 0.19% of 360,000 active; AID 624377, 2012; in the data active means inhibition above about 25%;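 further: 0% = vehicle with enzyme and substrate and 100% = no enzyme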
Target sequence (Q9ULH1 325-724 limits assumed): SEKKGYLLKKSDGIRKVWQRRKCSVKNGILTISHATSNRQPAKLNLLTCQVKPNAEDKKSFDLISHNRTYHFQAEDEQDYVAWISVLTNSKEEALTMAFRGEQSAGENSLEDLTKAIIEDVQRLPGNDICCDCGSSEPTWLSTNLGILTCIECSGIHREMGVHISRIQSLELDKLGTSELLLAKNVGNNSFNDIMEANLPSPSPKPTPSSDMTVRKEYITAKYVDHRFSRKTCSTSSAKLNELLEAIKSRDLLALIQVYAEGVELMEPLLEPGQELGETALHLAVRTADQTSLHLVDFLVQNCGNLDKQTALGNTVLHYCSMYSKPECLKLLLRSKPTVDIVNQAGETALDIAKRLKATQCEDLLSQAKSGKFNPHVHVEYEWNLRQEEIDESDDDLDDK
FGF22 binding-2 = binders of human FGF22 protein, dose response, FGF22 synaptogenesis inhibitor project, biophysical, thermal shift, cherry-pick retest; shares compounds with FGF22 binding-1; recombinant FGF22 thermal shift, SYPRO orange fluorescence; thermal shift activity, °C (ΔTm) at 38 µM; 2% of 1,000 active;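 active means fitted rise in melting shift crosses a set limit at or below the top valid dose tested; inconclusive means flat fit at mid-level activity, or a poor quality fit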
TSA no protein = compound-only thermal shift signal without protein, dose response, artefact control for FGF22 binder project, biochemical, cherry-picked samples, RT-PCR instrument; AID 743019, 2013; AC50, µM (highest dose often 38 µM); 2% of 1,000 active; compound-only SYPRO orange thermal shift counter-screen, no protein; shares compounds with FGF22 binding-1;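 active means rising signal whose fitted curve reaches the 0.54 level within the top valid dose, showing a melting point, actives reach about 13 µM in these data; inactive means the rest, including activity in the opposite direction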; further: value is where the raw curve crosses a fixed level and not half-maximal
Active calls of the source: *; ! = a repeat was not active; [ ] = dose if it differs, or a comment.

Screening CCOc1ccc(-c2cc(C(=O)N/N=C/c3cccnc3)c3ccccc3n2)cc1 returned ARFGAP1 inh 14, FGF22 binding-1 2.5*, Efflux pump inh 0, Rtt109 Vps75 -7, ASAP1 GAP inh -4, FGF22 binding-2 -0.12 and TSA no protein inactive.
Screening O=C(C[C@@H]1CC[C@@H]2[C@H](COC[C@@H](O)CN2C(=O)Nc2cccc(Cl)c2)O1)NCC1CCCCC1 returned FGF22 binding-1 14*, FGF22 binding-2 0.033 and TSA no protein inactive.
Screening CCS(=O)(=O)N[C@@H]1CC[C@H](CC(=O)Nc2ccc(-c3ccccc3)cc2)O[C@@H]1CO returned FGF22 binding-1 1.2*, FGF22 binding-2 0.14[35 µM] and TSA no protein inactive.
COc1cc(C2C(C#N)=C(N)Oc3n[nH]c(-c4cccnc4)c32)cc(Br)c1O (stereo unspecified) was read as ARFGAP1 inh 4, FGF22 binding-1 1.8*, Efflux pump inh 0, Rtt109 Vps75 8, ASAP1 GAP inh 2, FGF22 binding-2 0.28 and TSA no protein inactive.
O=C(/C=C/c1ccc(Cl)cc1)N1CCN(Cc2ccccc2)CC1 was read as ARFGAP1 inh 4, FGF22 binding-1 0, Efflux pump inh 0, Rtt109 Vps75 8 and ASAP1 GAP inh -4.
`Cc1ccc(S(=O)(=O)Nc2cccc(-c3ccc(N4CCCCCC4)nn3)c2)cc1C` gave ARFGAP1 inh 1, FGF22 binding-1 0, Efflux pump inh 0, Rtt109 Vps75 2 and ASAP1 GAP inh -11.
O=C(Nc1ccccc1)Nc1ccc2nnsc2c1 was read as ARFGAP1 inh -5, FGF22 binding-1 2.1*, Efflux pump inh 0, Rtt109 Vps75 0, ASAP1 GAP inh 8, FGF22 binding-2 0.27 and TSA no protein inactive.
Screening CC(=O)Nc1ccc(S(=O)(=O)N2CCN(c3cc(C)nc4ccccc34)CC2)cc1 returned ARFGAP1 inh 2, Efflux pump inh 0, Rtt109 Vps75 -1 and ASAP1 GAP inh 6.
COc1ccc(/C(O)=C/C(=O)C(=O)NNC(=O)c2ccccc2)cc1 was read as ARFGAP1 inh -9, FGF22 binding-1 29*, Efflux pump inh 0, Rtt109 Vps75 -24, ASAP1 GAP inh -4, FGF22 binding-2 0.091 and TSA no protein inactive.
Screening CCC(C)(C)n1nnnc1C(c1ccc(Cl)cc1)N1CCN(C)CC1 (stereo unspecified) returned ARFGAP1 inh 12, Efflux pump inh 0, Rtt109 Vps75 0 and ASAP1 GAP inh 2.
COc1ccc(/C=C/CN2CCN(Cc3cccc(OC)c3)C(CCO)C2)cc1 (stereo unspecified) was read as ARFGAP1 inh -5, FGF22 binding-1 0, Efflux pump inh 0, Rtt109 Vps75 0 and ASAP1 GAP inh 2.
`Cc1cccc(S(=O)(=O)N2CCCCN3[C@@H](CO)[C@@H](c4ccc(C#C[C@H](C)O)cc4)[C@@H]3C2)c1` gave FGF22 binding-1 1.3*, FGF22 binding-2 -0.087[42 µM] and TSA no protein inactive.
COc1cc(/C=C2/S/C(=N/S(=O)(=O)Cc3ccccc3)NC2=O)c([N+](=O)[O-])cc1OC was read as ARFGAP1 inh -2, FGF22 binding-1 1.9*, Efflux pump inh 0, Rtt109 Vps75 25, ASAP1 GAP inh 5, FGF22 binding-2 0.11 and TSA no protein inactive.
For Cc1ccc(S(=O)(=O)N2CCN(CC(=O)N/N=C\c3ccc(Cl)c([N+](=O)[O-])c3)CC2)cc1 the results were ARFGAP1 inh -3, Efflux pump inh 0, Rtt109 Vps75 -1 and ASAP1 GAP inh -4.
C[C@H]1CCCCO[C@@H](CN(C)C(=O)Nc2ccc(F)cc2)[C@@H](C)CN([C@@H](C)CO)C(=O)c2cc(NC(=O)Nc3ccc(C(F)(F)F)cc3)ccc2O1 was read as FGF22 binding-1 0.
For CCOc1ccc(/C=C2\SC(N3CCCCC3)=NC2=O)cc1 the results were ARFGAP1 inh 4, FGF22 binding-1 0, Efflux pump inh 0, Rtt109 Vps75 5 and ASAP1 GAP inh 2.
O=c1c(Cl)c(O)c2cccc3c4ccccc4n1c23 was read as ARFGAP1 inh 7, FGF22 binding-1 2.3*, Efflux pump inh 0, Rtt109 Vps75 -21, ASAP1 GAP inh 16, FGF22 binding-2 0.16 and TSA no protein inactive.
For COc1ccc(-c2cc(N3C(=O)Nc4ccccc4N3O)n[nH]2)cc1OC the results were ARFGAP1 inh 1, FGF22 binding-1 0, Efflux pump inh -1, Rtt109 Vps75 -6 and ASAP1 GAP inh 13.
`O=C(C[C@@H]1C[C@H]2c3cc(NC(=O)CC4CC4)ccc3O[C@H]2[C@@H](CO)O1)NCC(F)(F)F` gave FGF22 binding-1 0.
For C[C@H](CO)N1C[C@H](C)[C@H](CN(C)C(=O)Nc2ccc3c(c2)OCO3)Oc2cc(C3=CCCCC3)ccc2S1(=O)=O the results were FGF22 binding-1 1.6*, FGF22 binding-2 -0.031 and TSA no protein 11µM*.
Cc1ccc(OCCC(=O)Nc2ccc(S(=O)(=O)N3CCCC3)cc2)cc1 was read as ARFGAP1 inh 8, FGF22 binding-1 0, Efflux pump inh 0, Rtt109 Vps75 -2 and ASAP1 GAP inh -11.
C[C@@H]1CN([C@H](C)CO)C(=O)c2cc(NS(=O)(=O)c3cn(C)cn3)ccc2O[C@@H]1CN(C)Cc1ccncc1 was read as FGF22 binding-1 0.
For CCCCNC(=O)c1onc(CSc2ccc(C(C)C)cc2)c1C(=O)O the results were ARFGAP1 inh 5, FGF22 binding-1 1.5*, Efflux pump inh 0, Rtt109 Vps75 6, ASAP1 GAP inh 1, FGF22 binding-2 -0.034 and TSA no protein inactive.
For CC1(C(=O)NS(=O)(=O)c2ccc(Cl)cc2)CCN1C(=O)Cc1ccc(Cl)cc1Cl (stereo unspecified) the results were ARFGAP1 inh 5, FGF22 binding-1 1.5*, ASAP1 GAP inh -3, FGF22 binding-2 0.16 and TSA no protein inactive.
